The source made the active and inactive calls. The rule behind the calls is not given here.
Experiments:
[1] = biological target: T1, Histone deacetylase (Homo sapiens) (UniProt Q13547+O15379+Q9UBN7+Q92769+Q9UQL6+Q8WUI4+Q9BY41+Q96DB2+P56524+Q9UKV0+Q969S8); assay: Inhibition of HDAC in human HeLa cell extract at 100 uM after 15 mins by fluorescence assay; format: protein assay
Histone deacetylase = assay: Inhibition of HDAC in human HeLa cell extract after 15 mins by fluorescence assay; format: protein assay
[2] = Cytotoxicity against human MCF7 cells assessed as cell viability at 15 uM after 72 hrs by Celltitre-glo assay; format: cell-based; settings: read-out: Activity
[3] = Cytotoxicity against human HepG2 cells assessed as cell viability at 15 uM after 72 hrs by Celltitre-glo assay; format: cell-based; settings: read-out: Activity
[4] = biological target: T2, NAD-dependent protein deacetylase sirtuin-2 (Homo sapiens) (UniProt Q8IXJ6); assay: Modulation of sirtuin 2 (unknown origin) by thermal shift assay
T2 sequence (whole entry): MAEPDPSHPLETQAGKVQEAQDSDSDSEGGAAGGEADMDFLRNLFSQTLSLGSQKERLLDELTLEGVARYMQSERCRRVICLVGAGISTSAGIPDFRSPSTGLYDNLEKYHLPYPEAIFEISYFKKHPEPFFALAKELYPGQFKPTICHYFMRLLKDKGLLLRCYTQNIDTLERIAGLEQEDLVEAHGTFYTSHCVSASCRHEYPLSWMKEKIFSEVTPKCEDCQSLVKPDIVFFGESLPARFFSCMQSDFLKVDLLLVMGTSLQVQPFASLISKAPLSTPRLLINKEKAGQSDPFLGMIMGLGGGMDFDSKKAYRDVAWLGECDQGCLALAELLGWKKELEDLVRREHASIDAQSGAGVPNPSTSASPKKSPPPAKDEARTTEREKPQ
Outline: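 Sirtuin 2 modulation tested by thermal shift assay.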

[5] = biological target: T3, Retinoic acid receptor beta (Homo sapiens) (UniProt P10826); assay: Inhibition of RAR-beta (unknown origin) assessed as change in DNA methylation
T3 sequence (whole entry): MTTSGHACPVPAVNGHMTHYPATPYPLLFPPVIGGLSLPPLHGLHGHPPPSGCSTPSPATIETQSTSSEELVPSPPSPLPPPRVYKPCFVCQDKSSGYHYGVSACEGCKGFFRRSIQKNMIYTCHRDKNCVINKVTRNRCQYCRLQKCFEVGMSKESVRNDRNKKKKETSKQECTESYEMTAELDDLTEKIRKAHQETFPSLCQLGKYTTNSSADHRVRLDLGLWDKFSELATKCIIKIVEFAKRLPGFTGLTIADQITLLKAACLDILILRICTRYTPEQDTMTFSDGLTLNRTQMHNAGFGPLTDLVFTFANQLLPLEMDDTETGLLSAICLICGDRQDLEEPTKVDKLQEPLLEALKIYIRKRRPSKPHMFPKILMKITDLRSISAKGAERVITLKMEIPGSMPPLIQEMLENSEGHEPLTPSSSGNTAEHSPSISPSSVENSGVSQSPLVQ
Outline: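 DNA methylation changes assessed by specific PCR for RARb.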

[6] = biological target: T1, Histone deacetylase (Homo sapiens); assay: Inhibition of HDAC in human MeT-5A cells assessed as hisone H3 acetylation after 16 hrs by BRET assay; format: cell-based
Outline: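 MeT-5A cells transfected with phRluc-C1-BrD and pEYFP-C1 histone H3, then exposed 16 h to increasing doses; BRET signal read as measure of histone H3 acetylation (rise in signal = more acetylation). SAHA used as positive control. Means ± SEM of three independent experiments.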

[7] = Cytotoxicity against human MeT-5A cells after 16 hrs by luciferase reporter gene assay; format: cell-based
Histone deacetylase 1 = Histone deacetylase 1 (Homo sapiens, UniProt Q13547); assay: Inhibition of HDAC1 (unknown origin) after 15 mins by fluorescence assay
Sequence of Histone deacetylase 1 (Q13547 whole entry): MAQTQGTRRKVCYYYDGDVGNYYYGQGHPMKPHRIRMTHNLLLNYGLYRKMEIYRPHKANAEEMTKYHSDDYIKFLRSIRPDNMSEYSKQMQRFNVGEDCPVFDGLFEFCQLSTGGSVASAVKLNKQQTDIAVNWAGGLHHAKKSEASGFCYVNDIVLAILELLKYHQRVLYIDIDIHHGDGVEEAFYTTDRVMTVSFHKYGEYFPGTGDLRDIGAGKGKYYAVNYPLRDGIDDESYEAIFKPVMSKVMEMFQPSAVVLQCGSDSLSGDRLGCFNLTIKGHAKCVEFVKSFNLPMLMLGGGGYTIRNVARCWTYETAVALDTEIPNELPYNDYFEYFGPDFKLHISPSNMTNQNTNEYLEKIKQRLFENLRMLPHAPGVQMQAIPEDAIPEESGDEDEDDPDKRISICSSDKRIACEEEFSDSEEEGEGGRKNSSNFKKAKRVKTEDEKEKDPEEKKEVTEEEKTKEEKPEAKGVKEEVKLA

Histone deacetylase 2 = Histone deacetylase 2 (Homo sapiens, UniProt Q92769); assay: Inhibition of HDAC2 (unknown origin) after 15 mins by fluorescence assay
Sequence of Histone deacetylase 2 (Q92769 whole entry): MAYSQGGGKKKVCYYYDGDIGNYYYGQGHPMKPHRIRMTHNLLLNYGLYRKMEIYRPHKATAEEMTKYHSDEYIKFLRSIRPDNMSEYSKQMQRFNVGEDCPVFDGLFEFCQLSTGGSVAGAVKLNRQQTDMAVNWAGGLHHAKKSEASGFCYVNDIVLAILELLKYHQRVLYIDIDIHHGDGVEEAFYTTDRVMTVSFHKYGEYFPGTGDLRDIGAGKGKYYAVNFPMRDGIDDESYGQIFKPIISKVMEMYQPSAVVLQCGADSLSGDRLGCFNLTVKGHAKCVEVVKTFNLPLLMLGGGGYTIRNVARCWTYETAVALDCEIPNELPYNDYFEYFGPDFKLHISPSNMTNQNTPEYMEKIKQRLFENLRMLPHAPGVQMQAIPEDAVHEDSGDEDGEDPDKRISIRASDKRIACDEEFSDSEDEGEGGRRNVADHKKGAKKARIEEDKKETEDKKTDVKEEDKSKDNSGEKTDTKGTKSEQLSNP

[8] = biological target: T4, Protein deacetylase HDAC6 (Homo sapiens, UniProt Q9UBN7); assay: Inhibition of HDAC6 (unknown origin) after 15 mins by fluorescence assay
T4 sequence (Q9UBN7 whole entry): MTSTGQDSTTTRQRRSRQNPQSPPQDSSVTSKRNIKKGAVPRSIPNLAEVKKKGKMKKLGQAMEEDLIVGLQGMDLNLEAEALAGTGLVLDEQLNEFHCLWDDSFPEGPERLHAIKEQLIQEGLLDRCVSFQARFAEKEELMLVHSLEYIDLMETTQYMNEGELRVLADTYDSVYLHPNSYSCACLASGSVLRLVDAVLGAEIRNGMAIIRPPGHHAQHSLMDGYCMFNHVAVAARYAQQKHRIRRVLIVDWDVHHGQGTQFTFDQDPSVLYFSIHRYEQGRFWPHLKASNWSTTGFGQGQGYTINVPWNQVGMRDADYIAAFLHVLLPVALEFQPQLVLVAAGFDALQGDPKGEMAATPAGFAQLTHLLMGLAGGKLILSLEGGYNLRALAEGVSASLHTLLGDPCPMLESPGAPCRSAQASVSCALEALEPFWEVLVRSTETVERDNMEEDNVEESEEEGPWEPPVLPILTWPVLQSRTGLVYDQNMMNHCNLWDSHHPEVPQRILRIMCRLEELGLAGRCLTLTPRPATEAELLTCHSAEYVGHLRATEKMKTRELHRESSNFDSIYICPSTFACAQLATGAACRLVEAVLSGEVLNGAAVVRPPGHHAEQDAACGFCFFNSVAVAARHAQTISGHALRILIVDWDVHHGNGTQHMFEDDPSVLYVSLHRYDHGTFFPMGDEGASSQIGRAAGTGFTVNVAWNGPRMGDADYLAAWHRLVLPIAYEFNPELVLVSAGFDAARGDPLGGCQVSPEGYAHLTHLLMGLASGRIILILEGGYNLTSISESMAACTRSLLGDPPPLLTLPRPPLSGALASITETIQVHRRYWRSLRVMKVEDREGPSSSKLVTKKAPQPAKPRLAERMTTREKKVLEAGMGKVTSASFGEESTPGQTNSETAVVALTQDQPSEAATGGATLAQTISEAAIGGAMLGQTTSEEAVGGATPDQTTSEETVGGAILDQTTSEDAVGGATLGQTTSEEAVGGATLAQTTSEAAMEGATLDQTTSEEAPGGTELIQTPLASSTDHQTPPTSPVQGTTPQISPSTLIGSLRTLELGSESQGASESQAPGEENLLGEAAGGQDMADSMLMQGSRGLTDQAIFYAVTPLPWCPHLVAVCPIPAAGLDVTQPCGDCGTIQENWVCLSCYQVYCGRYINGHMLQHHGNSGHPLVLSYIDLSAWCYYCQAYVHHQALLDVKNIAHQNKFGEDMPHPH

Row | inhibition [1] | IC50 (Histone deacetylase) | inhibition [4] | inhibition [5] | inhibition [6] | IC50 (Histone deacetylase 1) | IC50 (Histone deacetylase 2) | IC50 [8] | Compound | viability at 72 h, 15 µM [2] | viability at 72 h, 15 µM [3] | Activity [7]
1 | 75% | 40 µM | inactive | inactive | – | – | – | – | COCOc1cc(OCOC)c2c(c1)O/C(=C\c1ccc(OCOC)c(OCOC)c1)C2=O | 21% | 7% | –
2 | 7% | – | inactive | inactive | – | – | – | – | COc1cc(OC)c2c(c1)O/C(=C\c1ccccc1OC)C2=O | 89% | 104% | –
3 | 51% | 71 µM | inactive | inactive | Dose-dependent effect | – | – | – | COc1ccc(/C=C2\Oc3ccccc3C2=O)cc1OC [3',4'-DIMETHOXY-AURONE] | 91% | 114% | Dose-dependent effect
4 | 7% | – | inactive | inactive | – | – | – | – | COc1ccccc1/C=C1\Oc2ccccc2C1=O [(Z)-2'-METHOXYAURONE] | 88% | 103% | –
5 | 12% | – | inactive | inactive | – | – | – | – | COc1cccc(/C=C2\Oc3ccccc3C2=O)c1OC | 94% | 104% | –
6 | 46% | – | inactive | inactive | – | – | – | – | COc1cc(OC)c2c(c1)O/C(=C\c1ccccc1Cl)C2=O | 72% | 80% | –
7 | 14% | – | inactive | inactive | Dose-dependent effect | – | – | – | COc1ccc(/C=C2\Oc3ccc(Br)cc3C2=O)cc1OC | 108% | 93% | Dose-dependent effect
8 | 13% | – | inactive | inactive | – | – | – | – | O=C1/C(=C/c2ccc(Cl)cc2)Oc2ccccc21 | 85% | 110% | –
9 | 1% | – | inactive | inactive | – | – | – | – | COc1cccc(/C=C2\Oc3ccccc3C2=O)c1 [3'-METHOXY-AURONE] | 89% | 101% | –
10 | 98% | 18.6 µM | inactive | inactive | Dose-dependent effect | 21 µM | 16.4 µM | 26.9 µM | O=C1/C(=C/c2cccc(O)c2O)Oc2ccccc21 | 109% | 113% | Dose-dependent effect
11 | 100% | 12.6 µM | inactive | inactive | Dose-dependent effect | 129 µM | 100 µM | 136 µM | O=C1/C(=C/c2ccc(O)cc2)Oc2ccccc21 | 79% | 100% | Dose-dependent effect
12 | 5% | – | inactive | inactive | – | – | – | – | Cc1ccc(/C=C2\Oc3ccccc3C2=O)cc1 | 86% | 35% | –
13 | 27% | – | inactive | inactive | – | – | – | – | COc1cc(OC)c2c(c1)O/C(=C\c1ccccc1)C2=O | 73% | 9% | –
14 | 30% | – | inactive | inactive | – | – | – | – | O=C(O)c1ccc(/C=C2\Oc3ccc(Cl)cc3C2=O)cc1 | 109% | 86% | –
15 | 20% | – | inactive | inactive | – | – | – | – | COc1ccc(/C=C2\Oc3cc(OC)cc(OC)c3C2=O)cc1 [4,4',6-TRIMETHOXY-AURONE] | 10% | 119% | –
16 | 0% | – | inactive | inactive | – | – | – | – | O=C(/C=C/c1ccc(Cl)cc1)c1ccccc1O | 90% | 62% | –
17 | 6% | – | inactive | inactive | – | – | – | – | COc1cccc(/C=C2\Oc3ccc(Cl)cc3C2=O)c1OC | 115% | 99% | –
18 | 0% | – | inactive | inactive | – | – | – | – | Cc1ccc(/C=C/C(=O)c2ccccc2O)cc1 | 96% | 120% | –
19 | 23% | – | inactive | inactive | – | – | – | – | COc1ccc(/C=C2\Oc3ccccc3C2=O)cc1 [4'-METHOXY-AURONE] | 88% | 65% | –
20 | 28% | – | inactive | inactive | – | – | – | – | O=C(O)c1ccc(/C=C2\Oc3ccccc3C2=O)cc1 | 105% | 73% | –
21 | 100% | 8.2 µM | inactive | inactive | Dose-dependent effect | 11.4 µM | 5.1 µM | 26.9 µM | O=C1/C(=C/c2ccc(O)c(O)c2)Oc2ccccc21 | 95% | 114% | Dose-dependent effect
22 | 100% | 18.5 µM | inactive | inactive | Dose-dependent effect | 38 µM | 38.9 µM | 48.5 µM | O=C1/C(=C/c2ccc(O)c(O)c2)Oc2cc(O)cc(O)c21 [AUREUSIDIN] | 102% | 116% | Dose-dependent effect

Reference: ChEMBL document CHEMBL3352210, “Aurones as histone deacetylase inhibitors: identification of key features” (Bioorg Med Chem Lett, 2014)
